# Data as given in ChEMBL document CHEMBL3994666 (ACS Med Chem Lett, 2017).
# pIC50: −log10 of the molar value. Calls of active or inactive are those of the source. The rule behind the calls is not given here.
# Tests used:
# [1] = target: T1, Proteasome Macropain subunit MB1 (Homo sapiens, UniProt P28074); assay: Inhibition of proteasome beta5 in human MOLT4 cell lysate after 1 hr by ELISA
# T1 sequence (P28074 whole entry): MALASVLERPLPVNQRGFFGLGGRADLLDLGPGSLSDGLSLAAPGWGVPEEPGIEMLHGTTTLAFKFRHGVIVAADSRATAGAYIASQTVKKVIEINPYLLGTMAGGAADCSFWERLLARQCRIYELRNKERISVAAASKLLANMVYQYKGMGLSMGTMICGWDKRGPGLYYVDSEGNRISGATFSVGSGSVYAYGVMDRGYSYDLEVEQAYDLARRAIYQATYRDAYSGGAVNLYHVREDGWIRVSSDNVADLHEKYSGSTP
# Method in brief: (§1)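 ProCISE subunit-specific ELISA of proteasome catalytic active sites in cell lysate. Values are mean ± SD, n ≥ 2.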
# [2] = target: T2, Proteasome subunit beta type-9 (Homo sapiens, UniProt P28065); assay: Inhibition of LMP2 in human MOLT4 cell lysate after 1 hr by ELISA; method in brief: as §1
# T2 sequence (P28065 whole entry): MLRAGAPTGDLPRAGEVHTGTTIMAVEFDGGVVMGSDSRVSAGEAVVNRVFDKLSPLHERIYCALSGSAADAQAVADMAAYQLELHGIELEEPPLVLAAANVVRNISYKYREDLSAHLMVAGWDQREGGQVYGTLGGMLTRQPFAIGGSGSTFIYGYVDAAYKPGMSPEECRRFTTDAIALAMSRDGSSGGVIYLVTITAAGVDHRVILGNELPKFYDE
# [3] = Stability in Balb/c mouse liver S9 fraction assessed as compound remaining at 1 uM incubated for 90 mins in absence of NADPH by LC-MS/MS analysis; format: ADME, tissue-based; settings: read-out: Stability
# Method in brief: (§2)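 Compound incubated with liver S9 fraction for 90 min without NADPH. Values are mean ± SD, n ≥ 3.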
# [4] = Solubility of the compound in phosphate buffer at pH 7.2 at 10 mg/ml after 24 hrs by UV-HPLC method; format: physicochemical
# Method in brief: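 Solubility measured at pH 7.2. Values are mean ± SD, n = 2.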
# [5] = target: T3, Proteasome subunit beta type-10 (Homo sapiens, UniProt P40306); assay: Inhibition of MECL1 in human MOLT4 cell lysate after 1 hr by ELISA
# T3 sequence (P40306 whole entry): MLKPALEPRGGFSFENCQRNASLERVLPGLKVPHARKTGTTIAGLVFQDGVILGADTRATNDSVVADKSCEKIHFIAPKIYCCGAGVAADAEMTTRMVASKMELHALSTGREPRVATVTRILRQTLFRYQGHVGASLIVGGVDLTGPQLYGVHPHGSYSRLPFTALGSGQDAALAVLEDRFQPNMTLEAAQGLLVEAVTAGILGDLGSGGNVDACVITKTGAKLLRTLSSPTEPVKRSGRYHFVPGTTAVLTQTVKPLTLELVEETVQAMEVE
# [6] = Stability in Sprague-Dawley rat liver S9 fraction assessed as compound remaining at 1 uM incubated for 90 mins in absence of NADPH by LC-MS/MS analysis; format: ADME, tissue-based; settings: read-out: Stability; method in brief: as §2
# [7] = Stability in human liver S9 fraction assessed as compound remaining at 1 uM incubated for 90 mins in absence of NADPH by LC-MS/MS analysis; format: ADME, tissue-based; settings: read-out: Stability; method in brief: as §2
# [8] = target: T4, Proteasome subunit beta type-8 (Homo sapiens, UniProt P28062); assay: Inhibition of LMP7 in human MOLT4 cell lysate after 1 hr by ELISA; method in brief: as §1
# T4 sequence (P28062 whole entry): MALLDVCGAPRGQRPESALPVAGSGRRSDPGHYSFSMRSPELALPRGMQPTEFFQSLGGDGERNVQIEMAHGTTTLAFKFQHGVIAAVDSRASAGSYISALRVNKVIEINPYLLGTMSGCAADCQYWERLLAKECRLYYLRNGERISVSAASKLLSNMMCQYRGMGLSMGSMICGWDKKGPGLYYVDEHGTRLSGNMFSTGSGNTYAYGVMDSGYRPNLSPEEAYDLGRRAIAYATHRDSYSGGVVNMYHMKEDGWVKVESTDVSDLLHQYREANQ
# Mus musculus [9] = assay: In vivo inhibition of proteasome beta5 in Balb/c mouse assessed as residual activity in blood at 1 mg/kg, iv administered as single bolus dose using PEG300/WFI formulation after 1 hr by ELISA relative to control; format: functional
# Method in brief: (§3)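 Mice dosed intravenously at nominal doses. Blood collected 1 h later and proteasome active-site activity (LMP2, LMP7, β5) measured by ProCISE subunit-specific ELISA. Expressed as % activity remaining relative to control.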
# PBMC [10] = assay: Anti-inflammatory activity in human PBMC assessed as inhibition of LPS-induced GMCSF production pretreated for 1 hr followed by LPS stimulation measured after 20 hrs; format: functional, cell-based
# PBMC [11] = assay: Anti-inflammatory activity in human PBMC assessed as inhibition of LPS-induced IL-8 production pretreated for 1 hr followed by LPS stimulation measured after 20 hrs; format: functional, cell-based
# Mus musculus [12] = assay: In vivo inhibition of LMP2 in Balb/c mouse assessed as residual activity in blood at 1 mg/kg, iv administered as single bolus dose using PEG300/WFI formulation after 1 hr by ELISA relative to control; format: functional; method in brief: as §3
# Mus musculus [13] = assay: In vivo inhibition of LMP7 in Balb/c mouse assessed as residual activity in blood at 1 mg/kg, iv administered as single bolus dose using PEG300/WFI formulation after 1 hr by ELISA relative to control; format: functional; method in brief: as §3
# PBMC [14] = assay: Anti-inflammatory activity in human PBMC assessed as inhibition of LPS-induced Il-1b production pretreated for 1 hr followed by LPS stimulation measured after 20 hrs; format: functional, cell-based
# PBMC [15] = assay: Anti-inflammatory activity in human PBMC assessed as inhibition of LPS-induced IL-12/23 p40 production pretreated for 1 hr followed by LPS stimulation measured after 20 hrs; format: functional, cell-based
# PBMC [16] = assay: Anti-inflammatory activity in human PBMC assessed as inhibition of LPS-induced IL-6 production pretreated for 1 hr followed by LPS stimulation measured after 20 hrs; format: functional, cell-based
# PBMC [17] = assay: Anti-inflammatory activity in human PBMC assessed as inhibition of LPS-induced TNF-alpha production pretreated for 1 hr followed by LPS stimulation measured after 20 hrs; format: functional, cell-based
# PBMC [18] = assay: Cytotoxicity against human PBMC assessed as decrease in cell viability by CellTiter-Glo assay; format: cell-based
# Method in brief: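 PBMC viability read out with CellTiter-Glo. IC50 derived from the viability signal.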
# Mus musculus [19] = assay: In vivo inhibition of LMP2 in Balb/c mouse heart at >1 mg/kg, iv administered as single bolus dose using 10% EtOH/25% PEG300 formulation after 1 hr by ELISA relative to control; format: functional
# Mus musculus [20] = assay: In vivo inhibition of proteasome beta5 in Balb/c mouse assessed as residual activity in blood at 1 mg/kg, iv administered as single bolus dose using 10% EtOH/25% PEG300 formulation after 1 hr by ELISA relative to control; format: functional; method in brief: as §3
# Mus musculus [21] = assay: In vivo inhibition of LMP2 in Balb/c mouse assessed as residual activity in blood at 1 mg/kg, iv administered as single bolus dose using 10% EtOH/25% PEG300 formulation after 1 hr by ELISA relative to control; format: functional; method in brief: as §3
# Mus musculus [22] = assay: In vivo inhibition of LMP2 in Balb/c mouse kidney at >1 mg/kg, iv administered as single bolus dose using 10% EtOH/25% PEG300 formulation after 1 hr by ELISA relative to control; format: functional
# Mus musculus [23] = assay: In vivo inhibition of LMP2 in Balb/c mouse liver at >1 mg/kg, iv administered as single bolus dose using 10% EtOH/25% PEG300 formulation after 1 hr by ELISA relative to control; format: functional
# Mus musculus [24] = assay: In vivo inhibition of LMP2 in Balb/c mouse brain at >1 mg/kg, iv administered as single bolus dose using 10% EtOH/25% PEG300 formulation after 1 hr by ELISA; format: functional, organism-based
# Mus musculus [25] = assay: In vivo inhibition of LMP7 in Balb/c mouse assessed as residual activity in blood at 1 mg/kg, iv administered as single bolus dose using 10% EtOH/25% PEG300 formulation after 1 hr by ELISA relative to control; format: functional; method in brief: as §3
# Mus musculus [26] = assay: In vivo inhibition of LMP7 in Balb/c mouse assessed as residual activity in blood at 2 mg/kg, iv administered as single bolus dose using 10% EtOH/25% PEG300 formulation after 1 hr by ELISA relative to control; format: functional; method in brief: as §3
# Mus musculus [27] = assay: In vivo inhibition of proteasome beta5 in Balb/c mouse assessed as residual activity in blood at 2 mg/kg, iv administered as single bolus dose using 10% EtOH/25% PEG300 formulation after 1 hr by ELISA relative to control; format: functional; method in brief: as §3
# Mus musculus [28] = assay: In vivo inhibition of LMP2 in Balb/c mouse assessed as residual activity in blood at 2 mg/kg, iv administered as single bolus dose using 10% EtOH/25% PEG300 formulation after 1 hr by ELISA relative to control; format: functional; method in brief: as §3
pIC50 [1],pIC50 [2],"remaining at 1.5 h, 1 µM [3] [%]",solubility at 24 h [4] [µg/mL],pIC50 [5],"remaining at 1.5 h, 1 µM [6] [%]","remaining at 1.5 h, 1 µM [7] [%]",pIC50 [8],Structure (SMILES),pIC50 (PBMC [10]),pIC50 (PBMC [11]),pIC50 (PBMC [14]),pIC50 (PBMC [15]),pIC50 (PBMC [16]),pIC50 (PBMC [17]),pIC50 (PBMC [18]),further results
4.37,6.95,85.1,7520,< 3.60,58.8,25.3,4.35,C[C@H](NC(=O)c1cccc(=O)[nH]1)C(=O)N[C@@H](Cc1ccccc1)C(=O)[C@@]1(C)CO1,,,,,,,,
,,106,461,,23.3,8.6,,COc1ccc(C[C@H](NC(=O)[C@H](C)NC(=O)CN2CCOCC2)C(=O)N[C@@H](Cc2ccccc2)C(=O)[C@@]2(C)CO2)cc1,6.66,5.95,5.83,6.92,6.62,6.25,5.47,Activity (Mus musculus [9]): 99.8%; Activity (Mus musculus [12]): 95%; Activity (Mus musculus [13]): 65.3%
5.16,7.29,90.9,6640,< 3.60,92.3,81.5,5.37,C[C@]1(C(=O)[C@H](Cc2ccccc2)NC(=O)[C@H](CO)NC(=O)c2cccc(=O)[nH]2)CO1,< 4.60,< 4.60,< 4.60,< 5.01,< 4.72,< 4.60,< 4.60,inhibition (INH) (Mus musculus [19]): >50%; Activity (Mus musculus [20]): 101.7%; Activity (Mus musculus [21]): 31.1%; inhibition (INH) (Mus musculus [22]): >50%; inhibition (INH) (Mus musculus [23]): >50%; inhibition (Mus musculus [24]): inactive; Activity (Mus musculus [25]): 102.5%
4.74,6.85,0.4,166,< 3.60,8,1.1,5.32,COc1ccc(C[C@H](NC(=O)c2cccc(=O)[nH]2)C(=O)N[C@@H](Cc2ccccc2)C(=O)[C@@]2(C)CO2)cc1,< 4.60,< 4.60,< 4.60,< 5.25,< 4.80,< 4.60,< 4.60,Activity (Mus musculus [26]): 98.3%; Activity (Mus musculus [27]): 90.7%; Activity (Mus musculus [28]): 83%
